In ChEMBL document CHEMBL4145443, “Synthesis, β-hematin inhibition studies and antimalarial evaluation of new dehydroxy isoquine derivatives against Plasmodium berghei: A promising antimalarial agent” (Eur J Med Chem, 2018):

Tests used:
[1] = Inhibition of acetate buffer-initiated beta-hematin polymerization at 50 uM measured after 48 hrs relative to control
How it was run: (§1)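 Hemin chloride (4 mM in DMSO) was dispensed into plates with compound in DMSO (50-5 µM), in triplicate. Water or DMSO served as controls. Reaction was started with 0.2 M acetate buffer, pH 4.4, and run at 37 °C for 48 h. The pellet was centrifuged, washed twice with DMSO, dissolved in 0.2 N NaOH, diluted 1:2 in 0.1 N NaOH and read at 405 nm as % inhibition.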

[2] = Inhibition of acetate buffer-initiated beta-hematin polymerization measured after 48 hrs; how it was run: as §1
[3] = Cytotoxicity against mouse peritoneal macrophages assessed as growth inhibition after 48 hrs by MTT assay; format: cell-based, Peritoneal macrophage; details: read-out: LD50
How it was run: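 Murine peritoneal macrophages plated at 5 × 10^4 cells/well in DMEM with 5 mM L-glutamine, 10% FBS and antibiotics, then incubated overnight at 5% CO2. Compounds added at varied concentrations in duplicate wells, 48 h further incubation. Viability read by MTT reduction as % of untreated controls. LD50 taken by non-linear regression of % viability vs log concentration.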

[4] = Hemolytic activity in human RBC after 45 mins by spectrophotometric method; format: ADME, cell-based, Erythrocyte; details: red blood cells (erythrocytes)
How it was run: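 Human RBCs from 50% Alsever's solution were spun at 800g for 10 min and washed three times in saline. Compounds (5-5000 µM) were incubated with a 2% final RBC suspension at 37°C for 45 min. Released haemoglobin was read at 550 nm, with water as the 100% lysis control and saline as the negative control. Result given as the concentration lysing half the RBCs.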

[5] = test system: Plasmodium berghei; assay: Antimalarial activity against Plasmodium berghei ANKA infected in Balb/c mouse assessed as mouse survival time at 20 mg/kg, ip qd administered for 4 days starting from 2 hrs post infection (reference value: 6.8 +/- 0.7day); format: functional
How it was run: (§2)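 Male Balb-C mice (18-22 g, n=6 per group) infected i.v. via caudal vein with 10^6 P. berghei-infected RBC. Treatment started 2 h post-infection, once daily i.p. for 4 days. Compounds dissolved in DMSO (0.1 M stock), diluted with 2% Saline-Tween 20. Saline-treated controls. Survival time recorded relative to saline group. Parasitemia by Giemsa-stained smears at day 4. Mean±SD.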

[6] = test system: Plasmodium berghei; assay: Antimalarial activity against Plasmodium berghei ANKA infected in Balb/c mouse assessed as parasitemia at 20 mg/kg, ip qd administered for 4 days starting from 2 hrs post infection by Giemsa staining based microscopic method (reference value: 65.2 +/- 2.58%); format: functional
[7] = test system: Plasmodium berghei; assay: Antimalarial activity against Plasmodium berghei ANKA infected in Balb/c mouse assessed as mouse survival time at 25 mg/kg, ip qd administered for 4 days starting from 2 hrs post infection (reference value: 6.8 +/- 0.7day); format: functional; how it was run: as §2
[8] = test system: Plasmodium berghei; assay: Antimalarial activity against Plasmodium berghei ANKA infected in Balb/c mouse assessed as parasitemia at 25 mg/kg, ip qd administered for 4 days starting from 2 hrs post infection by Giemsa staining based microscopic method (reference value: 65.2 +/- 2.58%); format: functional

| Structure (SMILES) | inhibition [1] | IC50 [2] | CC50 at 48 h [3] | HC50 at 0.75 h [4] | Time [5] | Activity [6] | Time [7] | Activity [8] |
| --- | --- | --- | --- | --- | --- | --- | --- | --- |
| CC(C)(C)NCc1ccc(Nc2ccnc3cc(Cl)ccc23)cc1.Cl | 98.6% | 1.66 µM | 47.1 µM | 1.49 mM | 25.8 days | 4% |  |  |
| CCN(CC)CCCC(C)Nc1ccnc2cc(Cl)ccc12 (stereo unspecified) [CHLOROQUINE] | 98.6% | 1.48 µM |  | > 1.5 mM |  |  | 29.4 days | 0.6% |
| Clc1ccc2c(Nc3ccc(CN4CCOCC4)cc3)ccnc2c1 | 5.17% | > 50 µM | 36.2 µM | 0.591 mM |  |  |  |  |
| CCN(CC)Cc1ccc(Nc2ccnc3cc(Cl)ccc23)cc1 | 98.2% | 1.78 µM | 42.4 µM | 2.92 mM | 24.9 days | 3.8% |  |  |
